This note sets out measurements from ChEMBL document CHEMBL5331127, “Discovery of ARD-2051 as a Potent and Orally Efficacious Proteolysis Targeting Chimera (PROTAC) Degrader of Androgen Receptor for the Treatment of Advanced Prostate Cancer” (J Med Chem, 2023).

Molecules are shown by their SMILES. Active and inactive are the calls of the source. The calls are words filed in the database; no cut-off is given here. Bounds are passed on as bounds.

Series [1] addresses T1, Androgen receptor (Homo sapiens) (UniProt P10275).
T1 sequence (whole entry): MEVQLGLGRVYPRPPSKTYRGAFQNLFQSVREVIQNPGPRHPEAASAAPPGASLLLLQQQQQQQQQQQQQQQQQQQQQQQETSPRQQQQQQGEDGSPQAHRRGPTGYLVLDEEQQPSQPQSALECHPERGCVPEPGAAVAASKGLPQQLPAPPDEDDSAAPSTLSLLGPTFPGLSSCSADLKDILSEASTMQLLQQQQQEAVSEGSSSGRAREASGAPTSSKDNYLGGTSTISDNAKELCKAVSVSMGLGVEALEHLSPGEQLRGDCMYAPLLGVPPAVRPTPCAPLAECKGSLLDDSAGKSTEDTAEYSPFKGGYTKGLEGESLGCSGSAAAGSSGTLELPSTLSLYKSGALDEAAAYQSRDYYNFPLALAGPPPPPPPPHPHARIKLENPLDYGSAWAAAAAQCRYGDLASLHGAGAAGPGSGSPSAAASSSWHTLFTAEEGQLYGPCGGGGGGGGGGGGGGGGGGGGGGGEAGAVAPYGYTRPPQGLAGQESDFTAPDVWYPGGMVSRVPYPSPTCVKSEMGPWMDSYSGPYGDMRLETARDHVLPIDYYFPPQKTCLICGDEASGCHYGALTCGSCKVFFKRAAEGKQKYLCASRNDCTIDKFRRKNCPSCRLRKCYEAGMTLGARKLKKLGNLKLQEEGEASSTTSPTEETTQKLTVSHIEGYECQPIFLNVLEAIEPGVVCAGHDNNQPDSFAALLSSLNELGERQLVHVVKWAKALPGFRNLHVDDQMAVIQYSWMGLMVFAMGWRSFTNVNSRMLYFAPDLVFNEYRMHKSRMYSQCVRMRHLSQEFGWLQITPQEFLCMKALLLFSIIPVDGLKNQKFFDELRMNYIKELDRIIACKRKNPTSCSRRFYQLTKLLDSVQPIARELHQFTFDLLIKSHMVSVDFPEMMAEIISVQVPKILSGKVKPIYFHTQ
Description: Induction of androgen receptor degradation in human VCaP cells at 1 uM after 24 hrs by Western blotting analysis relative to control. Type of series: cell-based. The method in brief: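 VCaP cells treated for 24 h at 10, 100 or 1000 nM. AR protein measured by Western blotting.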
In general terms: In western blotting, separated proteins are transferred to a membrane and probed.

The nature of series [2]: Metabolic stability in human hepatocytes assessed as half life at 1 uM measured upto 120 mins in presence of NADPH by LC-MS/MS analysis. The conditions noted are these: 2 h. It counts as ADME, cell-based, Hepatocyte.
Series [3] can be described thus: Clearance in ICR mouse at 2 mg/kg, iv measured upto 24 hrs by LC-MS/MS analysis. Type of series: ADME, organism-based. The conditions noted are these: in vivo. The method in brief:
(§1)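 Male ICR mice (2 mg/kg), male SD rats (1 mg/kg) or male Beagle dogs (1 mg/kg) given a single intravenous dose in 10% PEG400 + 90% PBS adjusted to pH 8.0 with NaOH.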

The target of series [4] is T2, Cytochrome P450 2C8 (Homo sapiens, UniProt P10632).
T2 sequence (P10632 whole entry): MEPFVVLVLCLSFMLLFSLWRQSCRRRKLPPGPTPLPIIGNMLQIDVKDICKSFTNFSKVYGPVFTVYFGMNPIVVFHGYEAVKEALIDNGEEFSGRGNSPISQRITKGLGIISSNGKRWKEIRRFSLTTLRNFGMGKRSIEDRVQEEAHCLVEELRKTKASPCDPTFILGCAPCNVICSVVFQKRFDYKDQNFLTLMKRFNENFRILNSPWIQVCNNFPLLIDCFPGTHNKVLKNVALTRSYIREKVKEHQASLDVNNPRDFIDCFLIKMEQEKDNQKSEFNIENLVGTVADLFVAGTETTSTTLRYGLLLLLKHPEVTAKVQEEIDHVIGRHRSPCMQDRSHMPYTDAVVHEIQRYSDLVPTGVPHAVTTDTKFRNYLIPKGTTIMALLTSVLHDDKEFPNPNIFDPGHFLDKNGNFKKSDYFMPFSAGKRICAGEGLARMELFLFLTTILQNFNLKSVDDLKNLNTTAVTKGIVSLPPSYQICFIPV
Description: Inhibition of CYP2C8 in human liver microsomes preincubated for 5 mins followed by NADPH addition and measured after 20 mins by LC/MS analysis. It counts as ADME, Microsome.

A short description of series [5]: Metabolic stability in dog liver microsomes assessed as half life at 1 uM measured upto 45 mins in presence of NADPH by LC-MS/MS analysis. The conditions noted are these: 0.75 h. Type of series: ADME, Canis lupus familiaris, Microsome. Summed up:
(§2)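 Pooled liver microsomes from each species: 1 μM compound with 0.5 mg/mL microsomes and 1.7 mM NADPH in 0.1 M K-phosphate, pH 7.4, 5 mM MgCl2, 37 °C. Sampled at 0, 5, 10, 15, 30 and 45 min with cold ACN quench. No-NADPH incubation as negative control; ketanserin as positive control. LC-MS/MS; half-life from ln(remaining) versus time.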
On the technique in general: Liver microsomes are vesicles of endoplasmic reticulum, rich in cytochrome P450 enzymes.

A short description of series [6]: Cmax in Beagle dog at 3 mg/kg, po measured up to 24 hrs by LC-MS/MS analysis. Type of series: ADME, organism-based, Canis lupus familiaris. Details: time < 24 hrs, dose 3 mg/kg, route po. To be noted: in vivo. Summed up: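 Male Beagle dogs dosed orally at 3 mg/kg in 90% PEG400 + 10% Cremophor.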
In series [7] the test system is LNCaP. Description: Induction of androgen receptor degradation in human LNCaP cells at 100 nM pretreated with ARi-12 for 2 hrs followed by compound addition and 3 hrs by Western blot analysis. Type of series: functional, cell-based. The conditions noted are these: time 5.0 hrs. Summed up: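 LNCaP or VCaP cells pretreated 2 h with DMSO, ARi-12 (10 μM), thalidomide (10 μM), MG-132 (3 μM) or MLN4924 (0.5 μM), then given degrader at 100 nM for 3 h. AR measured by Western blot with GAPDH as loading control.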

Series [8] relates to LNCaP. Description: Growth inhibition in human LNCaP cells incubated for 4 days by WST-8 assay. Type of series: functional, cell-based. To be noted: 96 h. Background: Tetrazolium dyes change colour on reduction, which living cells bring about.
Series [9] is described as follows: Metabolic stability in human liver microsomes assessed as half life at 1 uM measured upto 45 mins in presence of NADPH by LC-MS/MS analysis. To be noted: 0.75 h. Type of series: ADME, Microsome. The method in brief: as §2
Series [10] is described as follows: Half life in Sprague-Dawley rat at 10 mg/kg, po measured up to 24 hrs by LC-MS/MS analysis. To be noted: in vivo. It counts as ADME, organism-based. Summed up: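 Male SD rats given a single oral dose of 10 mg/kg in 5% DMSO + 10% Solutol + 85% saline.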
In series [11] the test system is Mus musculus. In words: In vivo induction of androgen receptor degradation in human VCaP cells xenografted in CB17 SCID mouse at 12.5 mg/kg, po measured upto 24 hrs by […] analysis. It counts as functional, organism-based.
The subject of series [12] is VCaP. Description: Growth inhibition in human VCaP cells incubated for 4 days by WST-8 assay. It counts as functional, cell-based. To be noted: 96 h.
Series [13] in a line: AUC(0 to t) in Beagle dog at 1 mg/kg, iv measured upto 24 hrs by LC-MS/MS analysis. Type of series: ADME, organism-based, Canis lupus familiaris. Details: time < 24 hrs, dose 1 mg/kg, route iv. To be noted: in vivo. The method in brief:
as §1

Series [14] can be described thus: Half life in Beagle dog at 1 mg/kg, iv measured upto 24 hrs by LC-MS/MS analysis. Type of series: ADME, organism-based, Canis lupus familiaris. The conditions noted are these: in vivo. Summed up: as §1
Series [15] deals with Androgen receptor (Homo sapiens) (UniProt P10275). Description: In vivo induction of androgen receptor degradation in human VCaP cells xenografted in CB17 SCID mouse assessed as reduction in AR protein level at 12.5 mg/kg, po measured after 6 hrs by […] analysis. Details: scale not given: the % may be the effect or the level left.

One may read the clearance as the volume of plasma or blood freed of the substance per unit of time. By IC50 is commonly meant the concentration needed to halve the response being measured. The Cmax is the peak of the concentration-time curve. For `C[C@H]1CC2(CCN(c3ccc(C(=O)N4CCN(C5CN(c6ccc7c(c6)C(=O)N(C6CCC(=O)NC6=O)C7=O)C5)CC4)cc3)CC2)CN1c1ccc(C#N)c(Cl)c1` (stereo not given in full), the Activity was more than 95% in series [1] and 73% in [15]. Besides, the t1/2 in series [2] is more than 2 h; in series [5], more than 1 h; in series [9], more than 1 h; in [10], 3.9 h; in series [14], 8.9 h. The clearance in series [3] worked out at 3.7 mL/min/kg. Also, the IC50 is more than 10000 nM in series [4], 13 nM in series [8] and 10 nM in series [12]. Besides, the Cmax in series [6] turned out to be 294 ng/mL. The result in series [7] was inactive. Further, the outcome in [11] was Active. This molecule returned an AUCt in series [13] of 3240 ng·h/mL.
